From PubChem BioAssay
Shown are actives, neighbours in structure and some others; about 2.2% of the full set was active somewhere.
FLuc stim CS = affects firefly luciferase, flagging false hits in luciferase stimulation screens; P08659; ATPlite luciferase biochemical, luminescence, 10 min; 0 = ATP-free wells, 1 = DMSO control; activation factor at 10 µM; 200,000 tested, under 10 active;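 active = luciferase activation factor, scaled between plate controls, of at least 2 with compound at 10 µM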
Target sequence (P08659 whole entry, looked up): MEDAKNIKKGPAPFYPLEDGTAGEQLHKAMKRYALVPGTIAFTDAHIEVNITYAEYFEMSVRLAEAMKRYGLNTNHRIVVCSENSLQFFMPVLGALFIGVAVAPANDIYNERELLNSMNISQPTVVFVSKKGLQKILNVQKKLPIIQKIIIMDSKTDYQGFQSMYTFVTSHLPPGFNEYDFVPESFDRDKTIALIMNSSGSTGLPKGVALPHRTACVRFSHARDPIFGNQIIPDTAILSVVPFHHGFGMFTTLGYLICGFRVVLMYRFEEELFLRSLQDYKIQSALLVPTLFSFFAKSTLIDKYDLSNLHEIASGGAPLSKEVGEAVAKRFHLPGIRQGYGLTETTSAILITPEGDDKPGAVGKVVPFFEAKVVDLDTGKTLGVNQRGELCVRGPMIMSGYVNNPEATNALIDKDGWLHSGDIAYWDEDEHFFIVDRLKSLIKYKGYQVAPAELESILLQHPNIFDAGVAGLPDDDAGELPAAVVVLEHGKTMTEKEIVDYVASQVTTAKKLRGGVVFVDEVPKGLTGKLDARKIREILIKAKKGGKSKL
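Assay system: Luciferase/luciferin detection reagent, cell-free biochemical luciferase assay / Also added: ATP substrate / Schedule: 10 min at ambient temperature / Measured by: luminescence measurement of luciferase light output / Benchmarks: low control with PBS replacing ATP, high control enzyme plus ATP without compound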
STAT3 inh-1 = STAT3 signaling inhibition; U3A cells, IL-6 STAT3-luciferase reporter, luminescence; host cell line lacks STAT1; inhibition, % at 5.5 µM; 0.89% of 190,000 active; AID 862;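 active = inhibition above the mean inhibition across all screened compounds plus 3 SD, cut at about 44% in these data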;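 also: 0% = DMSO only wells and 100% = 100 µM nifuroxazide control wells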
HSP90 inh = inhibitors of HSP90 luciferase refolding in rabbit reticulocyte lysate. luciferase refolding luminescence, 3 h. inhibition, % at 5.6 µM. 0.91% of 290,000 active. AID 1789;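 active = inhibition above the screen-wide mean plus 3 SD, computed separately per campaign, cut at about 16% in these data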;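 also: 0% = DMSO wells and 100% = 60 µM geldanamycin wells; inhibitors lower the luminescence because luciferase stays unfolded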
PPC-1+TRAIL kill = PPC-1 cancer cell killing with TRAIL present | PPC-1 cells + TRAIL, ATPLite viability luminescence | AID 1443 | cell killing (% activity), % at 4 µM or 5 µM | 0.41% of 220,000 active;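 active = cell killing above 50% in the first pass at 4 µM, then a duplicate retest at 5 µM averaging 50% or more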;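 also: plate controls were cells with TRAIL plus DMSO for no effect and medium-only wells lacking cells for full effect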
C8 TRAIL sens = caspase-8 TRAIL sensitization; NB7+C8 cells + TRAIL, ATPlite viability luminescence; inhibition (viability loss, TRAIL sensitization), % at 10 µM; 1% of 360,000 active; AID 624354;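 active = compounds causing at least 50% loss of cell viability in the single-dose screen, relative to plate controls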
FLuc inh counter = Photinus pyralis luciferase inhibition counter-screen. inhibition, % at 10 µM. 1.5% of 200,000 active. ATPLite firefly luciferase biochemical luminescence, 10 min;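 active = inhibition above about 50% when tested at 10 µM, limit read from the data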
STAT3 inh-2 = confirmation of STAT3 signaling inhibitors; shares compounds with STAT3 inh-1; U3A cells, IL-6 STAT3 luciferase reporter, luminescence; cell line lacks STAT1; inhibition, % at 5.7 µM; 45% of 1,200 active; AID 1265;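 active = inhibition above the hit cutoff computed for the primary STAT3 screen, cut at about 44% in these data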;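 also: 0% = IL-6 plus DMSO and 100% = IL-6 plus nifuroxazide control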
NFkB inh 2 = inhibits NF-kappaB, counter-screen to STAT3 inhibitors; shares compounds with STAT3 inh-1; 36% of 1,200 active; inhibition, % at 5.7 µM; HEK293T NF-kB luciferase reporter, TNF-alpha induced;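 active = inhibition above the mean of solvent-only control wells plus 3 SD, cutoff set per campaign, cut at about 13% in these data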;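 also: 0% = TNF-alpha with DMSO and 100% = TNF-alpha with MG high control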
STAT1 inh 2 = counter-screen for STAT3 inhibitors: STAT1 inhibition. shares compounds with STAT3 inh-1. NIH 3T3 STAT1-luciferase reporter, IFN-gamma induced, luminescence. inhibition, % at 5.7 µM. 27% of 1,200 active;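 active = inhibition above the mean plus 3 SD of solvent-only control wells, limit set per screening run, cut at about 16% in these data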;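 also: 0% = DMSO with IFN-gamma and 100% = nifuroxazide control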
PPC1 cytotox = kills PPC-1 cells | PPC-1 viability, ATPlite luminescence, overnight | cytotoxicity, % at 5 µM | 50% of 1,200 active | shares compounds with PPC-1+TRAIL kill | AID 1447;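 active = reconfirmed compounds whose average cytotoxicity reaches 50% or more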;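 also: 0% = DMSO-treated cells and 100% = wells holding medium but no cells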
HSP90 inh confirm = HSP90 inhibition, confirmation assay; shares compounds with HSP90 inh; rabbit reticulocyte lysate, luciferase refolding luminescence, 3 h; inhibition, % at 5.9 µM; 64% of 2,300 active; AID 1846; in the data active = inhibition above about 18%;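 also: 0% = vehicle wells and 100% = reference inhibitor wells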
FLuc counter = counter-screen for HSP90 inhibitors: inhibitors of firefly luciferase; 48% of 2,300 active; shares compounds with HSP90 inh; inhibition, % at 5.9 µM; AID 1847; purified native firefly luciferase, luminescence;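 active = inhibition above the mean inhibition of all tested sample wells plus 3 SD, cut at about 10% in these data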;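 also: 0% = DMSO with luciferase and 100% = wells lacking luciferase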
Active calls of the source: *; · = no result shown.

SMILES	FLuc stim CS	STAT3 inh-1	HSP90 inh	PPC-1+TRAIL kill	C8 TRAIL sens	FLuc inh counter	STAT3 inh-2	NFkB inh 2	STAT1 inh 2	PPC1 cytotox	others
CC(=O)Nc1ccc(OCC(O)Cn2cncn2)cc1 (stereo unspecified)	·	·	-5.9	·	-2.9	·	·	·	·	·
O=c1cc(-c2ccc([N+](=O)[O-])cc2)c2ccc(O)cc2o1	0.9	23.2	-0.7	6.9	10.6	10.5	·	·	·	·
CC1(C(=O)NS(=O)(=O)c2ccc(Cl)s2)CCN1C(=O)CCc1ccccc1 (stereo unspecified)	·	·	·	·	-19.3	·	·	·	·	·
Cc1ccc(C(=O)/C=C/Nc2cccc(O)c2)cc1	0	94.2*	4.0	87.7*	83.0*	95.7*	90.0*	32.5*	34.0*	87.7*
CCCOc1ccc(-c2nnc(-c3ccco3)o2)cc1	0.2	78.5*	8.5	46.0	54.9*	77.0*	43.0	1.4	-50.4	44.0
O=C(Nc1ccc(F)c(F)c1)c1ccc(F)c(S(=O)(=O)N2CCOCC2)c1	1.1	46.4*	2.8	-13.3	·	-7.0	19.0	5.7	1.7	·
CCN1CCN(C(=S)c2ccc(-c3ccccc3)cc2)CC1	1.1	46.6*	1.6	11.8	-0.8	-8.0	43.3	3.9	5.6	·
CC(C)CO/C(=N/S(=O)(=O)c1ccccc1)c1ccccc1	1.1	-3.6	4.5	-13.0	-1.6	-10.2	·	·	·	11.2
O=C(Nc1ccc(N2CCOCC2)cc1)c1cn2ccccc2n1	0.1	76.4*	13.7	81.5*	81.3*	93.4*	37.2	-4.0	-25.5	82.5*
CCC(=O)N1CCN(c2ccc(NC(=O)c3cc4ccccc4o3)cc2Cl)CC1	1	49.0*	0.6	24.6	61.2*	-4.3	34.3	-3.0	-13.6	·
CCOc1ccccc1C(=O)Nc1cccc2cccnc12	·	·	-1.1	·	8.4	·	·	·	·	·
COc1cccc(CN2CCCC(CNC(=O)c3ccc(F)cc3)C2)c1OC (stereo unspecified)	1.1	-0.8	-1.8	·	-0.9	-5.0	·	·	·	·
CCn1cc([N+](=O)[O-])c(C(=O)Nc2nc(-c3ccc(C)cc3)c(C)s2)n1	1.1	55.6*	1.3	13.1	-0.1	-5.3	35.3	-10.1	6.1	·
CCN1CCN(S(=O)(=O)c2cc(OCC(=O)NC3CCCCC3)c(C)cc2Cl)CC1	1	77.2*	0.5	2.9	18.3	-0.5	56.9*	19.1*	7.6	·
CCN(C1CCCCC1)S(=O)(=O)c1ccc(S(=O)(=O)NCc2ccncc2)cc1	1.1	62.3*	4.5	20.1	18.1	-7.5	43.0	14.5*	24.8*	·
Cc1ccccc1C(=O)Nc1ccccc1C(=O)N/N=C\c1ccco1	0.8	2.4	-1.6	5.8	-1.0	23.4	·	·	·	·
Cc1cccc(C)c1N1CCN(CCn2c(=S)[nH]c3ccccc3c2=O)CC1	·	·	1.6	·	-5.9	·	·	·	·	·
O=C(/C=C/Nc1cccc(O)c1)c1ccccc1	0.1	86.0*	-3.5	73.6*	66.9*	94.7*	65.3*	-3.1	2.5	71.6*
Cc1nnc(NC(=O)c2sc3ccccc3c2Cl)s1	0	66.2*	18.0*	81.0*	86.9*	96.7*	45.4*	13.3*	19.2*	81.0*	HSP90 inh confirm=34.7*;FLuc counter=18.5*
COc1ccc(Nc2oc(COc3ccc(Cl)cc3)nc2C#N)cc1	1.1	47.2*	4.2	9.1	11.4	-6.9	30.6	0.2	8.2	·
COc1cccc(-c2cc(C(=O)Nc3cccc(O)c3)no2)c1	0.2	88.9*	17.5*	55.8*	69.8*	83.3*	49.6*	8.7	-52.6	54.6*	HSP90 inh confirm=64.3*;FLuc counter=57.4*
O=[N+]([O-])c1ccc(N/N=C/c2c[nH]c3ccccc23)cc1	1	47.8*	2.9	12.0	26.8	-1.6	25.8	8.1	-9.8	·
C/C(=N\NC(=O)c1cc(C)[nH]n1)c1ccc(-c2ccccc2)cc1	·	·	-5.0	·	2.8	·	·	·	·	·
CCCCCCn1c2c(c(=N)c3c1CCC3)CCC2	1	81.2*	1.2	18.3	29.4	-4.3	82.4*	35.2*	26.8*	22.8
c1ccc(CCNc2ccnc3cc4ccccc4cc23)cc1	1	28.3	0.0	26.9	32.9	0.6	·	·	·	19.5
SMILES	FLuc stim CS	STAT3 inh-1	HSP90 inh	PPC-1+TRAIL kill	C8 TRAIL sens	FLuc inh counter	STAT3 inh-2	NFkB inh 2	STAT1 inh 2	PPC1 cytotox	others
CC(=O)Nc1ccc(NC(=O)Cn2cc3c(n2)CCCC3)cc1	1	4.6	2.3	-4.5	-12.6	-0.9	·	·	·	13.4
CCNC(=O)N1CCNC(=O)C1CC(=O)OC (stereo unspecified)	1	-5.5	-1.3	0.8	0.8	3.8	·	·	·	9.2
CC1(C(=O)Nc2c(F)c(F)c(F)c(F)c2F)CC1(Br)Br (stereo unspecified)	·	·	5.3	-1.1	-11.7	·	·	·	·	·
COc1ccc(O)c(C(=O)CC(=O)c2ccccc2)c1	0.8	69.5*	24.5*	60.2*	·	19.6	15.4	-25.0	-101.0	57.9*	HSP90 inh confirm=7.8;FLuc counter=-22.5
N#Cc1ccccc1Sc1ccccc1N	1	12.8	2.0	-7.3	-3.3	-3.3	·	·	·	·
COc1cccc(C(=O)Nc2ccc(NC(=O)C(C)(C)C)cn2)c1	0.1	58.1*	33.2*	70.9*	76.9*	87.6*	8.1	-13.9	-66.7	73.3*	HSP90 inh confirm=48.5*;FLuc counter=37.2*
Cc1ccccc1OCC(=O)O/N=C(\N)Cc1cccs1	1	6.1	-2.4	·	-19.5	-1.8	·	·	·	·
O=C(CSc1nnc(Cn2nnc3ccccc32)o1)N(Cc1ccc(Cl)cc1)c1ccccc1	1	53.4*	4.8	31.8	11.0	-1.8	45.0*	12.8*	19.1*	·
O=C(O)CC1=C(O)C(=O)N(c2ccccc2)C1c1ccccc1 (stereo unspecified)	1	-5.6	1.6	-27.8	1.4	-0.7	·	·	·	-5.8
O=S(=O)(c1ccc(N2CCOCC2)nc1)N(Cc1ccccn1)Cc1ccccn1	·	·	8.3	6.9	-2.5	·	·	·	·	·
N/C(=N\OC(=O)CCC1CCCC1)c1ccc(Br)cc1	·	·	-3.9	·	0.3	·	·	·	·	·
O=C1CCCN1CC(=O)N1CCCC(Nc2cccc(F)c2)C1 (stereo unspecified)	·	·	-1.9	·	-5.9	·	·	·	·	·
CNS(=O)(=O)c1cccc(C(=O)OCC(=O)Nc2ccc(-c3nc4ccc(C)cc4s3)cc2)c1	0.7	68.3*	4.1	38.6	75.4*	27.7	32.5	-13.4	-79.2	48.5
